Compound activity: PubChem, several laboratories
This is a sample that favours compounds with a hit; in the whole collection about 4.1% have one here.
KCNK3 block = human KCNK3 channel inhibition, primary screen | AID 602410 | O14649 | B-score at 10 µM | 0.84% of 340,000 active | CHO-KCNK3 thallium flux, FluxOR fluorescence; active compounds read low;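 active means B-score under library mean minus 4 SD, starting fluorescence ratio at most library mean plus 5 SD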;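 further: more negative B-score means stronger inhibition of thallium flux through KCNK3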
KCNQ1 pot = potentiates or activates the human KCNQ1 potassium channel; B-score at 10 µM; CHO-K1 KCNQ1, thallium flux FluxOR fluorescence; active compounds read high; 0.35% of 310,000 active; AID 2648; P51787;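 active means fluorescence ratio B-score, a plate-corrected score, at least three library SD, with initial intensity B-score within 5 SD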
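Assay system: stable KCNQ1 CHO-K1 line; medium: assay buffer, equal DMSO in all wells; timing: 90 min dye loading and 20 min compound exposure, both at room temperature; technique: kinetic FluxOR thallium fluorescence, 10-s 1-Hz baseline, 110-s post-stimulus read; read-out basis: B score of baseline-normalized fluorescence ratio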
KCNK9 inh = blocks the human KCNK9 two-pore domain potassium channel. Q9NPC2. HEK293 KCNK9, FluxOR thallium flux fluorescence; active compounds read low. B-score at 10 µM. 1.2% of 310,000 active;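 active means ratio B-score over 3 SD below the library mean, with starting fluorescence within 5 SD of its mean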;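 further: negative B-score means less thallium flux so channel inhibition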
KCNQ1 block = inhibitors of human KCNQ1 potassium channel; P51787; CHO-K1 KCNQ1, FluxOR thallium flux fluorescence; active compounds read high; B-score at 10 µM; 1.3% of 310,000 active; AID 2642;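 active means compounds whose thallium flux B-score, printed positive for inhibition, exceeds three library SD while starting fluorescence stays within three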;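 further: channel opened by potassium depolarization with thallium stimulus after 20 min compound exposure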
hERG rescue = compounds protecting human hERG from proarrhythmic drug block | Q12809 | CHO-hERG, FluxOR thallium flux, dofetilide IC70 present | activation (rescue from dofetilide block), less the hit threshold, % at 10 µM | 0.51% of 310,000 active | AID 1511;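 active means activation above the mean of controls blocked by dofetilide plus 5 SD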;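 further: thallium influx through hERG after potassium depolarization seen as dye fluorescence rise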
KCC2 mod = modulates chloride dependent transport by human KCC2 | Q9H2X9 | KCC2 cells, thallium flux FluoZin-2 fluorescence | B-score of Tl+ flux slope (higher = more flux/activation; lower = inhibition) at 10 µM | 2.2% of 190,000 active | AID 1456;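 active means thallium flux slope and its plate-corrected score both differing from the plate sample mean at a set confidence after two filtering rounds, in either direction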;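 further: slope of fluorescence scaled to starting intensity during 10 to 20 s after thallium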
KCNQ1 block val = human KCNQ1 channel inhibition, validation assay; shares compounds with KCNQ1 block; 93% of 1,600 active; KCNQ1 cell line, FluxOR thallium flux fluorescence; inhibition, % at 10 µM;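 active means primary screen active, with duplicate mean exceeding buffer control mean plus 3 SD of buffer wells, cut at about 28% in these data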;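 further: 0% = buffer control ratio and 100% = XE991 inhibitor control ratio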
CHO KCNQ1 ctr = activity in parental CHO cells lacking KCNQ1; shares compounds with KCNQ1 block; parental CHO-K1, FluxOR thallium flux fluorescence ratio; active compounds read low; zero means no signal rise above baseline; fluorescence ratio (Tl flux) at 10 µM; 21% of 1,600 active; AID 588366;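 active means mean of duplicate thallium-flux fluorescence ratios in parental host cells more than 5 SD below the buffer control mean, cut at about 0.38 in these data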;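 further: ratio is peak minus minimum fluorescence divided by baseline fluorescence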
KCNQ1 ephys val = blocks human KCNQ1 current in automated patch clamp; shares compounds with KCNQ1 block; KCNQ1-CHO cells; calls only at 10 µM; 20% of 490 active;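 active means KCNQ1 current drop exceeding 3 SD of negative control wells, seen in both duplicate runs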;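 further: steady state current during a 2 s step from -80 to +40 mV; negative values mean current inhibition and positive values mean potentiation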
KCNQ2 spec = rat KCNQ2 inhibition in KCNQ1 inhibitor specificity screen; shares compounds with KCNQ1 block; KCNQ2 cells, FluxOR thallium flux fluorescence; inhibition, % at 10 µM; 71% of 1,600 active; AID 651746;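 active means mean percent inhibition of the KCNQ2 thallium signal more than 5 SD above the buffer-only control wells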;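 further: KCNQ2 expressed in CHO cells; 0% = buffer control wells and 100% = XE-991 inhibitor control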
KCNQ1 KCNE1 spec = human KCNQ1/KCNE1 inhibition in KCNQ1 specificity screen; shares compounds with KCNQ1 block; KCNQ1/KCNE1 cells, FluxOR thallium flux fluorescence; inhibition, % at 10 µM; 77% of 1,600 active; AID 652147;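 active means mean percent inhibition of duplicate wells above the buffer-only control mean plus 3 SD of those controls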;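 further: 0% = buffer only wells and 100% = XE-991 inhibitor control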
Target sequence (P51787 whole entry, looked up): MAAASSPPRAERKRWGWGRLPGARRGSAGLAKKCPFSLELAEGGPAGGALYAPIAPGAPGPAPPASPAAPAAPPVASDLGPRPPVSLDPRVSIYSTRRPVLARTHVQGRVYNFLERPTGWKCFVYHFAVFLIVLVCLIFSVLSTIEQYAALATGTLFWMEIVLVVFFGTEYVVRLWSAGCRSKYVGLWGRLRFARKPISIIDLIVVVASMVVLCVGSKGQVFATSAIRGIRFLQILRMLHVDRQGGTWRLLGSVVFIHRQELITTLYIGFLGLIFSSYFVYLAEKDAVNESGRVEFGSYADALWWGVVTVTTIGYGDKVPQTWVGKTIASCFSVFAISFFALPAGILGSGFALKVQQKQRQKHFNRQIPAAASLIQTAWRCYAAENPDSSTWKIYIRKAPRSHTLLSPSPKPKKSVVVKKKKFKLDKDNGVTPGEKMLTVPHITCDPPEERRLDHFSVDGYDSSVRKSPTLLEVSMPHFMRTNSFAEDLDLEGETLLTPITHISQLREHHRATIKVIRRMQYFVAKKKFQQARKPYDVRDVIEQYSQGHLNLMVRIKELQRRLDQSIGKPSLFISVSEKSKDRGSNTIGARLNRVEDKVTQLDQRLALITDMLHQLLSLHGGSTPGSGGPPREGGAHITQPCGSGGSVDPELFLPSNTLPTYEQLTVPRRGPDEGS
* hit, by the source's call; i = inactive; . = not tested or not shown; + = active, no number.

SMILES	KCNK3 block	KCNQ1 pot	KCNK9 inh	KCNQ1 block	hERG rescue	KCC2 mod	KCNQ1 block val	CHO KCNQ1 ctr	KCNQ2 spec	KCNQ1 KCNE1 spec	others
COc1ccc(C(F)(F)F)cc1N/C=C\c1nnnn1-c1ccccc1	i	i	i	9*	-15	-0.53	98*	0.42	64%*	79%*	KCNQ1 ephys val=i
Nc1ccc2nc(-c3ccccc3)c(-c3ccccc3)nc2c1	i	i	i	15*	-28	.	148*	0.21*	i	i
Cc1c(C#N)c2ccccc2n1CC(=O)O	i	i	i	i	-10	-0.36	.	.	.	.
CCCCN(C(=O)c1cc(S(=O)(=O)N2CCCCCC2)ccc1OC)c1c(N)n(CCC)c(=O)[nH]c1=O	i	i	i	i	-7	.	.	.	.	.
CSc1ccc(S(=O)(=O)NCC(=O)OCC(=O)N(Cc2ccccc2)C(C)C)cc1[N+](=O)[O-]	i	i	i	i	-18	.	.	.	.	.
COc1ccc2c(c1)c(CC(=O)Nc1ccccc1OC)c(C)n2C(=O)c1ccc(Cl)cc1	i	i	i	7*	-7	0.33	43*	0.39	91%*	48%*
CCOC(=O)C1=C(Cc2ccc(C)cc2)C(=O)c2ccccc2C1=O	.	i	i	i	3	0.01	.	.	.	.
Cc1ccc(NC(=O)Nc2ccc(F)cc2)cc1Cl	i	i	i	10*	-7	-0.074	70*	0.45	61%*	i
O/C=c1\ccc2cccc3nc(C(F)(F)F)nc1c23	i	i	-7.6*	19*	-8	.	140*	0.31*	i	i
O=C(c1cc(-c2cccs2)nn1-c1ccccc1)N1CCN(S(=O)(=O)c2ccccc2)CC1	i	i	i	7*	-17	.	60*	0.48	91%*	100%*
Cc1[nH]n(-c2ccccc2)c(=O)c1C=Nc1ccc2[nH]c(=O)[nH]c2c1	i	i	i	i	-3	-0.58	.	.	.	.
Cc1ccc(CNC(=S)NC2CCC(C(C)(C)C)CC2)cc1 (stereo not given)	i	i	i	13*	-19	.	108*	0.45	84%*	80%*	KCNQ1 ephys val=i
O=C(c1ccc(CSc2nc3ccncc3[nH]2)cc1)N1CCCCCC1	i	i	i	i	-12	0.41	.	.	.	.
CC(C)N1CCC2(CC1)N=C(c1ccc3c(c1)OCO3)CC(c1cc(Cl)ccc1O)N2 (stereo not given)	i	i	i	10*	-13	-1.6	50*	0.41	106%*	38%*
COC(=O)C1=CN(Cc2ccc(OC)cc2)C=C(C(=O)OC)C1c1cc(OC)c(OC)c(OC)c1	i	i	i	i	-1	.	.	.	.	.
CC(C)(CNC(=O)CNC(=O)c1ccc(Cl)cc1Cl)N1CCOCC1	i	.	.	.	.	.	.	.	.	.
Cc1nc2nc(-c3cccs3)cn2nc1C	i	i	i	7*	-27	i	104*	0.34*	i	i
Cc1cc(C)cc(NC(=S)NCc2cccs2)c1	i	i	i	i	-6	-0.0037	.	.	.	.
Cc1cccc(C(=O)NCCCNC(=O)c2cccnc2)c1	i	i	i	i	-8	.	.	.	.	.
C1=C(c2cc3ccccc3cn2)CCCC1	i	.	.	.	.	.	.	.	.	.
